From ChEMBL document CHEMBL4627249, “New modification strategy of matrine as Hsp90 inhibitors based on its specific L conformation for cancer treatment” (Bioorg Med Chem, 2020)
Activity calls are given as the source filed them. The rule behind the calls is not given here.

Columns and labels:
HepG2 = assay: Antiproliferative activity against human HepG2 cells assessed as reduction in cell viability after 48 hrs by MTT assay; assay type: functional, cell-based; settings: HepG2, 48 h
In short: (§1)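 HepG2 or HeLa cells in DMEM with 10% FBS and 1% penicillin-streptomycin were preincubated 24 h (37 °C, 5% CO2). They were then exposed for 48 h to 1, 5, 10, 20, 50 and 100 µM, diluted in medium from DMSO stocks. MTT (5 mg/mL, 20 µL) was added for 4 h, formazan dissolved in DMSO, and A490 read. Each concentration was run in triplicate. IC50 is the mean from dose-response curves of at least three independent experiments; cisplatin was the positive control.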

MDA-MB-231 = assay: Antiproliferative activity against human MDA-MB-231 cells assessed as reduction in cell viability after 48 hrs by MTT assay; assay type: functional, cell-based; settings: MDA-MB-231, 48 h
[1] = target: Heat shock protein HSP90 (Homo sapiens) (UniProt P07900+P08238)
HeLa = assay: Antiproliferative activity against human HeLa cells assessed as reduction in cell viability after 48 hrs by MTT assay; assay type: functional, cell-based; in short: as §1

| Structure (SMILES) | IC50 (HepG2) [µM] | IC50 (MDA-MB-231) [µM] | ΔTm [1] [°C] | IC50 (HeLa) [µM] | deltaTm [1] |
| --- | --- | --- | --- | --- | --- |
| Nc1c2c(nc3ccc(Cl)cc13)N1C[C@@H]3CCCN4CCC[C@@H]([C@H]34)[C@H]1CC2 | 6.4 | 14.3 | -6.58 | 8.9 |  |
| CC(C)c1ccc(/N=C2\CCC[C@@H]3[C@H]4CCCN5CCC[C@@H](CN23)[C@@H]45)cc1 | 96.6 | 77.5 | -1.24 | 93.3 |  |
| Cc1c(/N=C2\CCC[C@@H]3[C@H]4CCCN5CCC[C@@H](CN23)[C@@H]45)cccc1[N+](=O)[O-] | 86.1 | > 100 | -1.06 | > 100 |  |
| Clc1ccc(/N=C2\CCC[C@@H]3[C@H]4CCCN5CCC[C@@H](CN23)[C@@H]45)cc1 | > 100 | 73.4 |  | > 100 | inactive |
| O=C1CCCC[C@@H]2[C@H]3CCCN4CCC[C@@H](CN12)[C@@H]34 | > 100 | > 100 |  | > 100 |  |
| O=C1CCC[C@@H]2[C@H]3CCCN4CCC[C@@H](CN12)[C@@H]34 [MATRINE] | 4510 | 5370 | 0.04 | 4330 |  |
| COc1ccc2nc3c(c(N)c2c1)CC[C@@H]1[C@H]2CCCN4CCC[C@@H](CN31)[C@@H]24 | 10.9 | 21.2 | -5.48 | 18 |  |
| O=C1C[C@@H]2[C@H]3CCCN4CCC[C@@H](CN12)[C@@H]34 | > 100 | > 100 | 0.44 | > 100 |  |
| c1ccc(-c2ccc(/N=C3\CCC[C@@H]4[C@H]5CCCN6CCC[C@@H](CN34)[C@@H]56)cc2)cc1 | 11 | 24.6 | -4.91 | 23.7 |  |
| c1ccc(/N=C2\CCC[C@@H]3[C@H]4CCCN5CCC[C@@H](CN23)[C@@H]45)cc1 | > 100 | > 100 | -0.57 | > 100 |  |
